# Screening results deposited in PubChem by several laboratories.
# Rtt109 Vps75: blocks Candida albicans Rtt109/Vps75 acetyltransferase activity; 0.16% of 330,000 active; inhibition, % at 34.9 µM; Q5AAJ8; purified Rtt109/Vps75, ThioGlo CoA-SH fluorescence, 4 h;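 active means inhibition of at least 50% in every replicate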
# ASAP1 GAP inh: blocks human ASAP1-stimulated Arf1 GTP hydrolysis; Q9ULH1; GDP FP detection; inhibition, % at 16.5 µM; 0.19% of 360,000 active; in the data active means inhibition above about 25%
# Target sequence (Q9ULH1 325-724 limits assumed): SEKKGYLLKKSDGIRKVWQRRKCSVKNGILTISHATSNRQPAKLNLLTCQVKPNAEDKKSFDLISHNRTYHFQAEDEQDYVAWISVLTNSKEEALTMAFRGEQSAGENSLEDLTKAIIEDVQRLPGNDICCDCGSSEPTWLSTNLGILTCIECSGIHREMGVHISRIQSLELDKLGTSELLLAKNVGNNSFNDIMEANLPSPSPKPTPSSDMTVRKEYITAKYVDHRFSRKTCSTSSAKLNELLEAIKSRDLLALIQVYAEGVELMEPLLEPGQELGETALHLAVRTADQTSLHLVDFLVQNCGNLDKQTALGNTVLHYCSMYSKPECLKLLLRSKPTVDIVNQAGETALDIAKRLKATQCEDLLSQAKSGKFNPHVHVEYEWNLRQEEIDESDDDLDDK
# Efflux pump inh: inhibitors of Candida antifungal efflux pumps expressed in yeast; S. cerevisiae Candida pump triplex, Nile Red efflux; 0.44% of 330,000 active; inhibition, % at 10 µM;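 active means plate passing quality check with inhibition over a set limit, or well fluorescence over plate mean plus 4 SD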;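 further: Nile Red retained in pooled yeast measured as flow cytometry median fluorescence; higher means more Nile Red kept so more efflux inhibition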
# ARFGAP1 inh: inhibitors of rat ARFGAP1 | Q62848 | Arfgap1-stimulated ARF1 GTP hydrolysis, GDP FP detection | inhibition, % at 16.5 µM | 0.26% of 360,000 active | AID 651572;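 active means inhibition above a per-plate limit, mean inhibition of low control wells plus 3 SD, cut at about 25% in these data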
# Target sequence (Q62848 1-136 limits assumed): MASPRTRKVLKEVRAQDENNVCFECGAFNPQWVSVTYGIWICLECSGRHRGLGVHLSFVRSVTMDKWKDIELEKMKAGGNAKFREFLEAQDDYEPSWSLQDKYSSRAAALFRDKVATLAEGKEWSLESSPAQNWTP
#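 System: truncated rat Arfgap1 GAP domain / Medium: HEPES-based buffer, pH 7.5 / Also added: N-terminally truncated human ARF1-GTP substrate / Incubation: enzyme reaction 120 min at 25 °C after 20 min preincubation / Measured by: FP of antibody-bound GDP Alexa 633 tracer, ex 620/em 688 nm / Replicates: singlicate, each compound tested once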
# FGF22 binding-1: shifts melting point of recombinant human FGF22; Q9HCT0; recombinant FGF22 thermal shift, SYPRO orange fluorescence; percent of sucrose octasulfate shift, DMSO zero; activity (Tm shift, normalised), % at 9.99 µM; 1.5% of 340,000 active;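 active means mean Tm shift, scaled 0 neutral to 100 positive control, at about 1.3% or above, every replicate too, limit read from the data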
# ARFGAP1 confirm: confirmation of rat ARFGAP1 inhibitors; AID 651608; shares compounds with ARFGAP1 inh; ARFGAP1-stimulated ARF1 GTP hydrolysis, GDP tracer FP; inhibition, % at 16.5 µM; 30% of 890 active;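 active means average inhibition over triplicates above the hit cutoff set in the earlier primary screen, cut at about 25% in these data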
# FGF22 binding-2: FGF22 (human) binding in thermal shift | 2% of 1,000 active | recombinant FGF22 thermal shift, SYPRO orange fluorescence | shares compounds with FGF22 binding-1 | thermal shift activity, °C (ΔTm) at 38 µM | AID 720646;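 active means fitted rise in melting shift crosses a set limit at or below the top valid dose tested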
# FGF22 TSA: binds human FGF22 shifting its melting temperature. Thermal shift assay, SYPRO orange, melting temperature shift. shares compounds with FGF22 binding-1. 50 tested, under 10 active. Tm shift (activity), % at 38 µM;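 active means compounds whose fitted dose curve of melting temperature shift rises past a set threshold within the tested doses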
# SYPRO no-protein: counter-screen for FGF22 binders: compound-only thermal shift, no protein. compound-only SYPRO orange thermal shift counter-screen. AC50, µM (titrated, usually from 38 µM). shares compounds with FGF22 binding-1. 2% of 1,000 active;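 active means rising signal whose fitted curve reaches the 0.54 level within the top valid dose, showing a melting point, actives reach about 13 µM in these data; inactive means the rest, including activity in the opposite direction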; further: value is where the raw curve crosses a fixed level and not half-maximal
# Numbers stand for hits; i = inactive; nt = not tested or not shown. Rows were chosen to be rich in hits. Some 1.9% of all compounds tested hit in one or more screens of this group.
SMILES,Rtt109 Vps75,ASAP1 GAP inh,Efflux pump inh,ARFGAP1 inh,FGF22 binding-1,FGF22 binding-2,SYPRO no-protein,others
O=C(N/N=C/c1ccccc1O)C1SCCCS1,i,i,i,i,i,nt,nt,
COc1cccc(NC(=O)c2ccc(-c3ccccc3[N+](=O)[O-])o2)c1,i,i,i,i,i,nt,nt,
O=C(COC(=O)/C=C/c1ccc2ccccc2n1)NNC(=O)c1ccccc1,nt,i,nt,49,i,nt,nt,ARFGAP1 confirm=i
Oc1ccc(C=NNC(=S)Nc2ccccc2)nc1,nt,i,nt,i,1.5,i,i,
CC1CCN(S(=O)(=O)c2ccc3c(c2)c(=O)c(C(=O)NC2CCCC2)cn3C)CC1,i,i,i,i,nt,nt,nt,
O=C(Nc1ccc(F)cc1)N[C@H]1CC[C@@H](CCn2cc(-c3ccccc3F)nn2)O[C@H]1CO,nt,nt,nt,nt,1.4,i,i,
C[C@@H]1CN([C@H](C)CO)C(=O)Cc2cc(NS(C)(=O)=O)ccc2O[C@@H]1CN(C)Cc1ccc(C(=O)O)cc1,nt,nt,nt,nt,39,i,i,
O=C(NCCc1ccc2c(c1)OCCO2)c1cccc(F)c1,nt,i,i,i,1.6,i,i,
C[C@H]1CN([C@@H](C)CO)S(=O)(=O)c2ccc(-c3cccc(F)c3)cc2O[C@H]1CN(C)C(=O)Nc1cc(F)ccc1F,nt,nt,nt,nt,1.4,i,i,
S=C(N/N=C/c1ccccc1Cl)Nc1ccccc1,i,i,i,i,nt,nt,nt,
CCCOc1ccc(-c2nc(N3CCN(CC)CC3)c3ccccc3n2)cc1,i,i,i,i,i,nt,nt,
CN(C)S(=O)(=O)c1ccc(C(=O)N(c2ccccn2)c2ccccn2)cc1,i,i,i,31,nt,nt,nt,ARFGAP1 confirm=i
O=C(NCc1ccccc1Cl)c1ccc(NC2=NC3CS(=O)(=O)CC3S2)cc1 (stereo unspecified),i,i,i,27,i,nt,nt,ARFGAP1 confirm=i
Cc1cccc(NC(=O)c2ccc(-c3ccccc3[N+](=O)[O-])o2)c1,i,i,i,i,1.6,i,i,
C[C@@H]1CN([C@@H](C)CO)C(=O)c2cc(NS(=O)(=O)c3ccc(Cl)cc3)ccc2O[C@@H]1CN(C)S(=O)(=O)c1ccc(F)cc1,nt,nt,nt,nt,2.9,i,i,
Cc1ccc(NC(=O)CCc2c(C)nn(-c3ccc(N4CCOCC4)nn3)c2C)cc1C,i,i,i,i,i,nt,nt,
COc1cccc(NC(=O)N(C)C[C@@H]2Oc3cc(-c4ccccc4F)ccc3S(=O)(=O)N([C@H](C)CO)C[C@@H]2C)c1,nt,nt,nt,nt,4.0,i,i,
C[C@H](CO)N1C[C@H](C)[C@H](CN(C)S(=O)(=O)c2ccc(F)cc2)Oc2ccc(NC(=O)c3ccncc3)cc2C1=O,nt,nt,nt,nt,1.9,i,i,
CSc1ccc(/C=N/NC(=O)c2ccc3nc[nH]c3c2)cc1,nt,i,nt,28,2.2,nt,i,ARFGAP1 confirm=i;FGF22 TSA=i
Nc1ncnc2c1ncn2[C@@H]1O[C@H](C(=O)N[C@@H](CO)c2ccccc2)[C@@H](O)[C@H]1O,nt,i,nt,i,i,nt,nt,
O=S(=O)(Nc1nc2ccccc2nc1Nc1ccc2c(c1)OCO2)c1ccccc1,i,i,i,i,nt,nt,nt,
COc1ccc(CN(C)C[C@@H]2Oc3ccc(NC(=O)NC(C)C)cc3C(=O)N([C@H](C)CO)C[C@@H]2C)cc1,nt,nt,nt,nt,73.0,i,i,
COc1ccc(-c2nc(C#N)c(NCC3CCCO3)o2)cc1OC (stereo unspecified),i,i,i,i,nt,nt,nt,
COc1ccc(/C=N/NC(=O)c2cccnc2)cc1,i,i,i,i,i,nt,nt,
